Sampled rows, rich in hits. Any-hit rate of the full collection: about 3.7%.
ROMK mod: modulators of human ROMK potassium channel. Tet-inducible ROMK, thallium flux fluorescence; actives lie on both sides. P48048. AID 1918. hit rate 2% among 130,000. B-score at 10 µM;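 active means signal ratio slope over the read window, or its plate-corrected B-score, at least 3 SD from the plate mean, either direction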;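 further: B-score of the F/F0 ratio slope over 7 to 12 s after thallium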
Target sequence (P48048 whole entry, looked up): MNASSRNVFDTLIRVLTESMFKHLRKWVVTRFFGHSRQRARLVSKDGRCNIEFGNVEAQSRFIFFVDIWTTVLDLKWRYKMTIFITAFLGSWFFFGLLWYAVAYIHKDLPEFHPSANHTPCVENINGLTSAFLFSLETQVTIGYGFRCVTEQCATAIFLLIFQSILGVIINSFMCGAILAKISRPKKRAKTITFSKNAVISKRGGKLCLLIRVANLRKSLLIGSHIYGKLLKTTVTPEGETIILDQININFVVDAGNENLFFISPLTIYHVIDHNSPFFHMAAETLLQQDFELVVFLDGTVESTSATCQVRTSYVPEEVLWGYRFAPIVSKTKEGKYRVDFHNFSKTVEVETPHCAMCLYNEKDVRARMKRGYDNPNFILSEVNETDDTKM
MT stabilizer: microtubule stabilization, imaging screen; HeLa tubulin immunostaining HCS, 24 h; share of cells brighter than vehicle mean+2SD; % tubulin-high responders, % at 10 µM; hit rate 0.83% among 200,000;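 active means plate Z-score above 3 for both tubulin-high and condensed-nucleus cell shares, with cell loss under 80%, at 10 µM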;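 further: anti alpha tubulin signal scored within the nucleus-defined area of each cell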
bCat nuc transl: alters nuclear translocation of beta-catenin in HeLa cells; immunofluorescence imaging; nuclear translocation activity, % at 5 µM; hit rate 0.3% among 190,000;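 active means nuclear translocation activity above 50% at 5 µM, with a well cell count of 50 or more; inconclusive means wells under 50 cells across six images, flagged as toxic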;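 further: per-cell ratio of nuclear to cytoplasmic median beta-catenin stain intensity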
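Technique: fluorescence imaging of beta-catenin antibody stain plus DAPI / Material: human HeLa cell line / Incubation: compound treatment 24 h, 37°C, 5% CO2 / Read-out basis: % activation of per-cell nuclear versus cytoplasmic median beta-catenin signal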
DTT redox prof: compounds producing H2O2 with reducing agent – biochemical, NIH compound library profiling, artefact control for MLSCN library redox annotation, primary screen; DTT-dependent redox cycling H2O2, phenol red/HRP absorbance; 100% = 100 µM peroxide control, 0% = buffer; hit rate 0.03% among 200,000; AID 878; activation, % at 10 µM;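 active means activation of at least 50% relative to the plate's high and low controls in the primary single-dose screen; inactive means activation below 50%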;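 further: compound incubated with DTT at 0.8 mM final as the reducing agent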
Cl transport mod: modulates chloride dependent transport by human KCC2; Q9H2X9; KCC2 cells, thallium flux FluoZin-2 fluorescence; B-score of Tl+ flux slope (higher = more flux/activation; lower = inhibition) at 10 µM; hit rate 2.2% among 190,000; AID 1456;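 active means thallium flux slope and its plate-corrected score both differing from the plate sample mean at a set confidence after two filtering rounds, in either direction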;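 further: slope of fluorescence scaled to starting intensity during 10 to 20 s after thallium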
KCC2 sec1: confirmation of human KCC2 transport modulators; shares compounds with Cl transport mod; HEK293-KCC2, thallium flux, FluoZin2 fluorescence; stronger effect = higher value; normalised thallium flux (F/F0 slope) at 10 µM; hit rate 15% among 3,700; AID 1713;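 active means thallium flux slope above the same plate's solvent-only control mean plus 3 SD; inconclusive means the two replicate wells disagree; inactive means no significant difference from solvent-only control wells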
KCC2 bumet counter: thallium flux persisting under bumetanide in KCC2 cells, counter-screen secondary assay; AID 1714; shares compounds with Cl transport mod; hit rate 49% among 3,700; normalized thallium flux at 10 µM; HEK293-KCC2 + bumetanide/ouabain, thallium flux FluoZin2; stronger effect = higher value;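 active means thallium entry rate above the same plate's blocked-transporter control wells by more than 3 SD; inconclusive means the two repeat wells disagree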;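 further: raw slope of fluorescence over initial fluorescence between 10 and 20 s after thallium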
KCC2 secondary2: KCC2 (human) modulation, second secondary assay. HEK293-KCC2, thallium flux FluoZin2 fluorescence; actives lie on both sides; F/F0 rise rate, 10–20 s post-thallium. shares compounds with Cl transport mod. normalized thallium flux at 10 µM. hit rate 23% among 3,700;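 active means thallium flux slope more than 3 SD above or below the plate's solvent-only control mean, mostly below; inconclusive means the two repeat wells disagreed; inactive means no significant shift from solvent-only controls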
HEK293 Tl flux: counter-screen for KCC2 modulators: effect in parental HEK293 cells. shares compounds with Cl transport mod. thallium flux FluoZin2, ouabain; baseline-ratio fluorescence slope, 10–20 s after thallium. thallium flux rate (normalised fluorescence) at 10 µM. hit rate 46% among 3,700. AID 1716;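 active means thallium flux rate significantly above the same plate's solvent-only control wells, beyond their mean plus 3 SD; inconclusive means the two replicate wells gave conflicting results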
KCC2 retest ouab: modulates human KCC2 on retest with ouabain | hit rate 48% among 3,700 | shares compounds with Cl transport mod | raw Tl+ flux slope (below DMSO = inhibition, above = activation) at 10 µM | AID 1717 | HEK293-KCC2, thallium flux FluoZin2 fluorescence; bidirectional: low = inhibitor, high = activator;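 active means thallium flux slope beyond 3 SD from same-plate DMSO control mean in most replicates, usually higher, sometimes lower; inconclusive means repeat tests gave conflicting results; inactive means no significant difference from controls in most replicates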;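 further: slope of initial-normalized fluorescence between seconds 10 and 20 after thallium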
HEK counter2: counter-screen for KCC2 modulators: effect in parental HEK293 cells; shares compounds with Cl transport mod; thallium flux FluoZin-2 fluorescence slope; thallium flux slope at 10 µM; hit rate 33% among 3,700;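 active means thallium flux slope above the same plate's solvent-control mean plus 3 SD in both duplicate wells; inconclusive means duplicate wells that disagreed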;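 further: run without ouabain in cells lacking the KCC2 cotransporter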
Each line names hits and unclear results; the compound was inactive in the other large screens (follow-up assays come after a bar, where shown).

CCN(CC)CCSc1nc(O)c(-c2ccccc2)c(=O)n1-c1ccccc1	none
Cc1ccc(C(=O)N(CN2CCCC2=O)c2ccccc2)cc1C	none (no result: Cl transport mod) | KCC2 sec1 inactive | KCC2 bumet counter inactive | KCC2 secondary2 inactive | HEK293 Tl flux inactive | KCC2 retest ouab inactive | HEK counter2 inactive
O=C(CN1C(=O)NC(Cc2ccccc2)C1=O)NC(=O)NC1CCCCC1 (configuration not stated)	Cl transport mod -4.6 (no result: ROMK mod) | KCC2 sec1 inactive | KCC2 bumet counter inactive | KCC2 secondary2 inconclusive | HEK293 Tl flux inactive | KCC2 retest ouab 0.015 | HEK counter2 inactive
CC(C)C(NS(=O)(=O)c1cccc2nsnc12)C(=O)Nc1nccs1 (configuration not stated)	none (no result: MT stabilizer, DTT redox prof)
CCCCc1c(CCC)c(=N)c2ccccc2n1C	none (no result: ROMK mod)
Cc1cccc(C)c1NC(=O)COC(=O)c1cccnc1	none
CNS(=O)(=O)c1cc(NC(C)=O)c(C)cc1C	none (no result: ROMK mod)
CC(C)CNC(=S)NNC(=O)c1csc2c1CCC(C)C2 (configuration not stated)	none
Cc1ccc(N(C(=O)Cn2nnc(-c3ccc(F)cc3)n2)C(C(=O)NC(C)(C)C)c2ccncc2)cc1 (configuration not stated)	none
Cc1nc(NC(=O)COC(=O)CCS(=O)(=O)c2ccccc2Cl)c(Cl)cc1Cl	none (no result: ROMK mod)
Cc1nc(N2CCOCC2)[nH]c(=O)c1C(O)C(Cl)(Cl)Cl (configuration not stated)	none (no result: MT stabilizer, DTT redox prof)
CCOc1[nH]n(-c2ccccc2)c(=O)c1C=Nc1ccc(OC)cc1	Cl transport mod 4.1 | KCC2 sec1 inactive | KCC2 bumet counter 0.01 | KCC2 secondary2 inactive | HEK293 Tl flux 0.0093 | KCC2 retest ouab inactive | HEK counter2 inconclusive
CCc1cc2cccc(C)c2nc1SCC(=O)NNC(=O)c1ccco1	none (no result: ROMK mod, Cl transport mod) | KCC2 sec1 inactive | KCC2 bumet counter 0.01 | KCC2 secondary2 inactive | HEK293 Tl flux 0.011 | KCC2 retest ouab inactive | HEK counter2 inactive
Cc1cccc(N=Nc2ccc(O)c3ncccc23)c1	Cl transport mod 15.1 | KCC2 sec1 inactive | KCC2 bumet counter 0.0341 | KCC2 secondary2 inactive | HEK293 Tl flux 0.033 | KCC2 retest ouab 0.049 | HEK counter2 0.0122
CCCCC(=O)Nc1cc(C(=O)NCCc2ccccc2)ccc1Cl	none
CCOP(=O)(c1ccc(N(C)C)cc1)C(O)c1ccc(Cl)cc1 (configuration not stated)	Cl transport mod -4.95 (no result: ROMK mod) | KCC2 sec1 inactive | KCC2 bumet counter inactive | KCC2 secondary2 inactive | HEK293 Tl flux inactive | KCC2 retest ouab inactive | HEK counter2 inactive
Cc1cccc(NC(=S)NNC(=O)c2ccccc2Br)c1	none
C/C(=N\NC(=O)c1ccc(Cl)cc1)c1cccs1	Cl transport mod 25 | KCC2 sec1 inactive | KCC2 bumet counter 0.04 | KCC2 secondary2 0.05 | HEK293 Tl flux 0.034 | KCC2 retest ouab 0.041 | HEK counter2 0.029
Cn1cc(/C=C2\SC(=O)NC2=S)c2ccccc21	Cl transport mod 21 (no result: ROMK mod) | KCC2 sec1 0.013 | KCC2 bumet counter 0.028 | KCC2 secondary2 inactive | HEK293 Tl flux 0.018 | KCC2 retest ouab 0.034 | HEK counter2 inconclusive
NC(=O)COC(=O)c1cc([N+](=O)[O-])ccc1NCCO	none (no result: ROMK mod, MT stabilizer, DTT redox prof)
CCc1cc2ccc(OC)cc2nc1SCC(=O)NNC(=O)c1ccco1	Cl transport mod 17 | KCC2 sec1 inactive | KCC2 bumet counter 0.018 | KCC2 secondary2 inactive | HEK293 Tl flux 0.028 | KCC2 retest ouab 0.025 | HEK counter2 0.014
CCc1cc(C(=O)N2CCCC(CNC(=O)c3ccc(-c4ccccc4)cc3)C2)no1 (configuration not stated)	none (no result: Cl transport mod) | KCC2 sec1 inactive | KCC2 bumet counter inactive | KCC2 secondary2 0.028 | HEK293 Tl flux inactive | KCC2 retest ouab 0.014 | HEK counter2 inactive
O=C(O)/C=C/c1cn(Cc2ccccc2)nc1-c1ccccc1	Cl transport mod -3.2 (no result: ROMK mod) | KCC2 sec1 inactive | KCC2 bumet counter inactive | KCC2 secondary2 inconclusive | HEK293 Tl flux inactive | KCC2 retest ouab 0.015 | HEK counter2 inactive
COCc1cc(N2CCCC2)nc(-c2ccccc2)n1	Cl transport mod -3.5 | KCC2 sec1 inactive | KCC2 bumet counter inactive | KCC2 secondary2 inactive | HEK293 Tl flux inactive | KCC2 retest ouab inactive | HEK counter2 inactive
O=C(C[n+]1cn(C(F)F)c2ccccc21)c1ccc(OC(F)F)cc1	none (no result: ROMK mod)
O=C(CN1CCN(S(=O)(=O)c2ccc(Cl)cc2)CC1)Nc1ccc2c(c1)CCC2	none | KCC2 sec1 inactive | KCC2 bumet counter inactive | KCC2 secondary2 inactive | HEK293 Tl flux inactive | KCC2 retest ouab inactive | HEK counter2 inactive
O=C(CCSCc1ccccc1F)NCCc1ccccc1	none
CCOc1[nH]n(-c2ccc(Cl)cc2)c(=O)c1C=Nc1ccc(Cl)cc1	none (no result: ROMK mod)
C=CCn1c(CCNC(=O)c2cccs2)nnc1SCC(=O)c1ccc(Cl)cc1	none
N#C/C(=C\c1ccc2c(c1)OCCO2)C(=O)NC1CCCCC1	none (no result: ROMK mod)
CC(C)(C)C(=O)NNC(=O)COc1ccc2ccccc2c1Br	Cl transport mod 7.8 | KCC2 sec1 inactive | KCC2 bumet counter 0.0203 | KCC2 secondary2 inactive | HEK293 Tl flux 0.0106 | KCC2 retest ouab 0.0274 | HEK counter2 inconclusive
C=CCn1c(C)cc(C(=O)CSc2nnc(Cc3ccccc3)o2)c1C	none (no result: Cl transport mod) | KCC2 sec1 inactive | KCC2 bumet counter inactive | KCC2 secondary2 0.0296 | HEK293 Tl flux inactive | KCC2 retest ouab 0.0169 | HEK counter2 inactive
O=C(NNC(=S)Nc1cccc(C(F)(F)F)c1)c1ccc(Cl)cc1Cl	Cl transport mod 6.3 (no result: ROMK mod) | KCC2 sec1 inactive | KCC2 bumet counter 0.027 | KCC2 secondary2 inactive | HEK293 Tl flux 0.021 | KCC2 retest ouab inconclusive | HEK counter2 0.022
